Reference: ChEMBL document CHEMBL3871270, “Structural and Biochemical Characterization of the Interaction of Tubulin with Potent Natural Analogues of Podophyllotoxin” (J Nat Prod, 2016)
Calls of active or inactive are those of the source. The rule behind the calls is not given here.

Experiments:
A549 [1] = assay: Binding affinity to alpha-tubulin in human A549 cells assessed as induction of microtubule depolymerization by measuring formation of abnormal type 4 spindles at 100 nM after 24 hrs by immunofluorescence microscopy; format: cell-based
Procedure, shortened: (§1)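 A549 cells were exposed to compound or DMSO vehicle for 24 h. They were then stained with DM1A anti-α-tubulin monoclonal antibody for microtubules and Hoechst 33342 for DNA. Cytoplasmic microtubule networks and mitotic spindle morphology, including abnormal type IV ball-shaped spindles, were examined by immunofluorescence microscopy.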

[2] = Cytotoxicity against human A549 cells assessed as decrease in cell viability after 48 hrs by MTT assay; format: functional, cell-based; details: A549, 48 h
Procedure, shortened: (§2)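 A549 lung and A2780 ovarian human carcinoma cells were treated for 48 h, and viability was read by MTT assay. IC50 values are given as mean ± standard error of three independent experiments.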

Homo sapiens [3] = organism: Homo sapiens; assay: Inhibition of tubulin assembly (unknown origin) assessed as decrease in pelleted microtubules up to 40 uM after 20 mins
Procedure, shortened: (§3)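 Purified tubulin was assembled at 30 μM, above its 3.3 μM critical concentration, in the presence of compound. The resulting microtubules were pelleted by mild centrifugation to quantify assembly.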

[4] = (§4) Inhibition of 2-methoxy-5-(2,3,4-trimethoxyphenyl)-2,4,6-cycloheptatrien-1-one binding to colchicine binding site of tubulin (unknown origin) by fluorescence spectroscopic analysis; parameters: species or system Homo sapiens
Procedure, shortened: (§5)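 Tubulin binding constants (Kb) were obtained from a competition assay against the colchicine-site fluorescent probe MTC, assuming 1:1 stoichiometry.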

Homo sapiens [5] = organism: Homo sapiens; assay: as §4; procedure, shortened: as §5
Homo sapiens [6] = organism: Homo sapiens; assay: Inhibition of 2-methoxy-5-(2,3,4-trimethoxyphenyl)-2,4,6-cycloheptatrien-1-one binding to colchicine binding site of tubulin (unknown origin) at 10 uM by fluorescence assay
Procedure, shortened: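 Fluorescence emission spectra were recorded at 350 nm excitation for 10 μM purified tubulin plus 10 μM MTC (a colchicine-site probe), with 10 μM test compound. Reference spectra were MTC with tubulin alone and MTC alone. The result is the percent decrease in MTC fluorescence.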

[7] = Cell cycle arrest in human A549 cells assessed as accumulation at G2/M phase at 100 nM after 20 hrs by propidium iodide staining based flow cytometry; format: functional
Procedure, shortened: (§6)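 A549 cells were grown for 20 h with compound across 20 nM to 25 μM. DMSO was the negative control and paclitaxel (30−50 nM) the positive control. The percentage of cells in each cell-cycle phase was determined from flow cytometry DNA histograms.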

Homo sapiens [8] = organism: Homo sapiens; assay: Binding affinity to tubulin alpha/beta dimer (unknown origin) at 300 uM by STD-NMR method
[9] = Cytotoxicity against human A2780 cells assessed as decrease in cell viability after 48 hrs by MTT assay; format: functional, cell-based; details: A2780, 48 h; procedure, shortened: as §2
[10] = Cell cycle arrest in human A549 cells assessed as accumulation at G2/M phase at 25 uM after 20 hrs by propidium iodide staining based flow cytometry; format: functional
Procedure, shortened: (§7)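 A549 cells grown 20 h with compound across 20 nM to 25 μM; DMSO as negative and paclitaxel (30−50 nM) as positive control; DNA content histograms by flow cytometry give percent of cells in each cell cycle phase.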

A549 [11] = assay: Binding affinity to alpha-tubulin in human A549 cells assessed as induction of microtubule depolymerization by measuring formation of abnormal type 4 spindles at 50 uM after 24 hrs by immunofluorescence microscopy; format: cell-based
Procedure, shortened: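 A549 cells exposed 24 h, DMSO vehicle control; microtubules stained with DM1A anti-α-tubulin monoclonal antibody and DNA with Hoechst 33342; cytoplasmic microtubule network and mitotic spindle morphology scored by immunofluorescence microscopy.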

[12] = Cell cycle arrest in human A549 cells assessed as decrease in G1 phase population at 25 uM after 20 hrs by propidium iodide staining based flow cytometry; format: functional; procedure, shortened: as §7
[13] = Cell cycle arrest in human A549 cells assessed as decrease in G1 phase population at 1 uM after 20 hrs by propidium iodide staining based flow cytometry; format: functional; procedure, shortened: as §6
A549 [14] = assay: Binding affinity to alpha-tubulin in human A549 cells assessed as induction of microtubule depolymerization by measuring formation of abnormal type 4 spindles at 1 uM after 24 hrs by immunofluorescence microscopy; format: cell-based; procedure, shortened: as §1
[15] = Cell cycle arrest in human A549 cells assessed as accumulation at G2/M phase at 1 uM after 20 hrs by propidium iodide staining based flow cytometry; format: functional; procedure, shortened: as §6
Homo sapiens [16] = organism: Homo sapiens; assay: Inhibition of tubulin assembly (unknown origin) assessed as decrease in pelleted microtubules up to 30 uM after 20 mins; procedure, shortened: as §3
Homo sapiens [17] = organism: Homo sapiens; assay: Binding affinity to tubulin alpha/beta dimer (unknown origin) by TR-NOESY NMR spectroscopy
[18] = Cell cycle arrest in human A549 cells assessed as decrease in G1 phase population at 100 nM after 20 hrs by propidium iodide staining based flow cytometry; format: functional; procedure, shortened: as §6
Homo sapiens [19] = organism: Homo sapiens; assay: Binding affinity to tubulin alpha/beta dimer (unknown origin) at 100 uM by STD-NMR method

| SMILES | Activity (A549 [1]) | IC50 [2] | inhibition (Homo sapiens [3]) | Kd [4] | Kb (Homo sapiens [5]) | inhibition (Homo sapiens [6]) | Activity [7] | Activity (Homo sapiens [8]) | IC50 [9] | Activity [10] | Activity (A549 [11]) | Activity [12] | Activity [13] | Activity (A549 [14]) | Activity [15] | inhibition (Homo sapiens [16]) | Activity (Homo sapiens [17]) | Activity [18] | Activity (Homo sapiens [19]) |
| --- | --- | --- | --- | --- | --- | --- | --- | --- | --- | --- | --- | --- | --- | --- | --- | --- | --- | --- | --- |
| COc1cc([C@@H]2c3cc4c(cc3[C@H](O)[C@H]3COC(=O)[C@H]23)OCO4)cc(OC)c1OC [PODOFILOX] | Active | 15 nM | > 80% | 54 nM | 185 ×10⁵ /M | 68% | 70 to 80% | Active | 18 nM |  |  |  |  |  |  |  |  |  |  |
| COc1c2c(cc3c1OCO3)[C@@H](c1ccc3c(c1)OCO3)[C@@H]1C(=O)OC[C@@H]1C2 |  | 8670 nM |  |  |  | Active |  |  | 12900 nM | Active | Active | Active |  |  |  |  |  |  |  |
| COc1cc(C2=C3C(=O)OC[C@@H]3[C@@H](OC(C)=O)c3cc4c(cc32)OCO4)cc(OC)c1OC |  | 263 nM |  |  |  | 17% |  |  | 587 nM |  |  |  | Active | Active | Active | Active |  |  |  |
| COc1ccc([C@@H]2c3cc4c(c(OC)c3C[C@H]3COC(=O)[C@@H]32)OCO4)cc1OC | Active | 33 nM |  | 850 nM | 11.8 ×10⁵ /M | 43% | Active |  | 84 nM |  |  |  |  |  |  | Active | Active | Active | Active |
| COc1cc([C@@H]2c3cc4c(cc3[C@H](OC(C)=O)[C@H]3COC(=O)[C@H]23)OCO4)cc(OC)c1OC | Active | 25 nM | > 80% | 58 nM | 170 ×10⁵ /M | 65% | Active |  | 34 nM |  |  |  |  |  |  |  |  | Active | Active |
